Test results taken from ChEMBL document CHEMBL5712907, “Inhibition of super enhancer downregulates the expression of KLF5 in basal-like breast cancers” (Int J Biol Sci, 2018).
The source made the active and inactive calls. No cut-off for these calls is given here.

Columns and labels:
HCC1937 [1] = assay: Effect on human HCC1937 cells assessed as reduction in KLF5 mRNA at 1 uM for 12 to 24 hrs by qPCR analysis; type: functional, cell-based; conditions: time 12-24 hrs
Outline: (§1)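 HCC1806 or HCC1937 cells treated with 1 μM for 12 h or 24 h; KLF5 mRNA quantified by qPCR; experimental triplicates, SD, t-test.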

HCC1806 [2] = assay: Effect on human HCC1806 cells assessed as reduction in KLF5 mRNA at 1 uM for 12 to 24 hrs by qPCR analysis; type: functional, cell-based; conditions: time 12-24 hrs; outline: as §1
HCC1806 [3] = assay: Downregulation of FGFBP in human HCC1806 cells treated at 1 to 3 uM for 24 hrs by immunoblotting analysis; type: functional, cell-based; conditions: dose 1-3 µM
Outline: (§2)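 HCC1806 or HCC1937 cells (RPMI-1640, 10% FBS, 37 °C, 5% CO2) treated 24 h; lysed with protease inhibitors, protein assayed, equal amounts run on SDS-PAGE, blotted to PVDF, blocked in 5% milk/PBS-0.2% Tween-20, probed for KLF5, FGFBP, p21, c-MYC and GAPDH loading control; HRP secondary, ECL detection.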

HCC1937 [4] = assay: Downregulation of FGFBP in human HCC1937 cells treated at 1 to 3 uM for 24 hrs by immunoblotting analysis; type: functional, cell-based; conditions: dose 1-3 µM; outline: as §2
HCC1806 [5] = assay: Upregulation of p21 in human HCC1806 cells treated at 1 to 3 uM for 24 hrs by immunoblotting analysis; type: functional, cell-based; conditions: dose 1-3 µM; outline: as §2
HCC1937 [6] = assay: Upregulation of p21 in human HCC1937 cells treated at 1 to 3 uM for 24 hrs by immunoblotting analysis; type: functional, cell-based; conditions: dose 1-3 µM; outline: as §2
HCC1806 [7] = assay: Downregulation of KLF5 in human HCC1806 cells treated at 1 uM by immunoblotting analysis; type: functional, cell-based; conditions: time 12-72 hrs, TDE = time-dependent effect
Outline: (§3)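 Time course: HCC1806 or HCC1937 cells exposed to 1 μM for the indicated times, pellets collected at each time point and lysed with protease inhibitors; equal protein immunoblotted after SDS-PAGE/PVDF transfer for KLF5, GAPDH loading control, ECL detection.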

HCC1937 [8] = assay: Downregulation of KLF5 in human HCC1937 cells treated at 1 uM by immunoblotting analysis; type: functional, cell-based; conditions: time 12-72 hrs, TDE = time-dependent effect; outline: as §3
HCC1806 [9] = assay: Induction of cell cycle arrest in human HCC1806 cells assessed as increase in accumulation of cells at G1 phase at 0.3 to 1 uM for 24 hrs by flow cytometric analysis; type: functional, cell-based; conditions: dose 0.3-1 µM
Outline: (§4)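 HCC1806 or HCC1937 cells seeded, cultured overnight, treated 24 h; fixed in 70% ethanol, RNase A 40 µg/ml, propidium iodide 10 µg/ml; flow cytometry with G1, S and G2/M percentages; experimental triplicates, SD.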

HCC1806 [10] = assay: Induction of cell cycle arrest in human HCC1806 cells assessed as decrease in accumulation of cells at S phase at 0.3 to 1 uM for 24 hrs by flow cytometric analysis; type: functional, cell-based; conditions: dose 0.3-1 µM; outline: as §4
HCC1937 [11] = assay: Induction of cell cycle arrest in human HCC1937 cells assessed as increase in accumulation of cells at G1 phase at 0.3 to 1 uM for 24 hrs by flow cytometric analysis; type: functional, cell-based; conditions: dose 0.3-1 µM; outline: as §4
HCC1937 [12] = assay: Induction of cell cycle arrest in human HCC1937 cells assessed as decrease in accumulation of cells at S phase at 0.3 to 1 uM for 24 hrs by flow cytometric analysis; type: functional, cell-based; conditions: dose 0.3-1 µM; outline: as §4
HCC1806 [13] = assay: Inhibition of cell growth in human HCC1806 cells infected with pCDH-3 Flag tagged KLF5 assessed as ectopic KLF5 expression at 100 to 10000 nM for 72 hrs by SRB assay; type: functional, cell-based; conditions: dose 100-10000 nM
Outline: (§5)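 HCC1806 or HCC1937 cells infected with pCDH-3×Flag-KLF5 or empty pCDH vector lentivirus, plated in 96-well format and treated 72 h; inhibition rate by sulforhodamine B staining read at 560 nm; experimental triplicates, SD.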

HCC1937 [14] = assay: Inhibition of cell growth in human HCC1937 cells infected with pCDH-3 Flag tagged KLF5 assessed as ectopic KLF5 expression at 100 to 10000 nM for 72 hrs by SRB assay; type: functional, cell-based; conditions: dose 100-10000 nM; outline: as §5
HCC1806 [15] = assay: Cytotoxicity against human HCC1806 cells assessed as reduction in cell viability at 10 to 10000 nM for 72 hrs by SRB assay; type: functional, cell-based; conditions: dose 10-10000 nM
Outline: (§6)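 HCC1806 or HCC1937 cells grown in RPMI-1640 with 10 % FBS at 37 °C, 5 % CO2, then exposed to graded compound concentrations for 72 h. Viability read by sulforhodamine B staining, absorbance at 560 nm. Experimental triplicates, SD shown.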

HCC1937 [16] = assay: Cytotoxicity against human HCC1937 cells assessed as reduction in cell viability at 10 to 10000 nM for 72 hrs by SRB assay; type: functional, cell-based; conditions: dose 10-10000 nM; outline: as §6
HCC1806 [17] = assay: Effect on KLF5 suppression in human HCC1806 cells at 50 to 200 nM for 24 hrs by immunoblotting analysis; type: functional, cell-based; conditions: dose 50-200 nM
Outline: (§7)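 Cells in RPMI-1640/10 % FBS treated with compound for 24 h, lysed with protease inhibitor cocktail, and protein quantified. Equal protein run on SDS-PAGE and blotted to PVDF. Blocked in 5 % milk in PBS-0.2 % Tween-20, probed for KLF5, c-MYC and FGF2, with GAPDH as loading control. HRP secondary antibody, ECL detection.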

HCC1937 [18] = assay: Effect on KLF5 suppression in human HCC1937 cells at 50 to 200 nM for 24 hrs by immunoblotting analysis; type: functional, cell-based; conditions: dose 50-200 nM; outline: as §7
HCC1806 [19] = assay: Effect on FGFPB suppression in human HCC1806 cells at 50 to 200 nM for 24 hrs by immunoblotting analysis; type: functional, cell-based; conditions: dose 50-200 nM
HCC1937 [20] = assay: Effect on FGFPB suppression in human HCC1937 cells at 50 to 200 nM for 24 hrs by immunoblotting analysis; type: functional, cell-based; conditions: dose 50-200 nM
HCC1806 [21] = assay: Effect on c-MYC suppression in human HCC1806 cells at 50 to 200 nM for 24 hrs by immunoblotting analysis; type: functional, cell-based; conditions: dose 50-200 nM; outline: as §7
HCC1937 [22] = assay: Effect on c-MYC suppression in human HCC1937 cells at 50 to 200 nM for 24 hrs by immunoblotting analysis; type: functional, cell-based; conditions: dose 50-200 nM; outline: as §7
HCC1806 [23] = assay: Potency index, ratio of test compound to (S)-tert-butyl 2-(4-(4-chlorophenyl)-2,3,9-trimethyl-6H-thieno[3,2-f] [1,2,4]triazolo[4,3-a] [1,4]diazepin-6-yl)acetate for effect on human HCC1806 cells assessed as reduction in KLF5 level at 0.1 to 3 uM for 24 hrs; type: functional; conditions: dose 0.1-3 µM
HCC1937 [24] = assay: Potency index, ratio of test compound to (S)-tert-butyl 2-(4-(4-chlorophenyl)-2,3,9-trimethyl-6H-thieno[3,2-f] [1,2,4]triazolo[4,3-a] [1,4]diazepin-6-yl)acetate for effect on human HCC1937 cells assessed as reduction in KLF5 level at 0.1 to 3 uM for 24 hrs; type: functional; conditions: dose 0.1-3 µM
HCC1806 [25] = assay: Potency index, ratio of test compound to (S)-tert-butyl 2-(4-(4-chlorophenyl)-2,3,9-trimethyl-6H-thieno[3,2-f] [1,2,4]triazolo[4,3-a] [1,4]diazepin-6-yl)acetate for effect on human HCC1806 cells assessed as reduction in c-MYC level at 0.1 to 3 uM for 24 hrs; type: functional; conditions: dose 0.1-3 µM
HCC1937 [26] = assay: Potency index, ratio of test compound to (S)-tert-butyl 2-(4-(4-chlorophenyl)-2,3,9-trimethyl-6H-thieno[3,2-f] [1,2,4]triazolo[4,3-a] [1,4]diazepin-6-yl)acetate for effect on human HCC1937 cells assessed as reduction in c-MYC level at 0.1 to 3 uM for 24 hrs; type: functional; conditions: dose 0.1-3 µM
HCC1806 [27] = assay: Induction of cell cycle arrest in human HCC1806 cells assessed as increase in accumulation of cells at G1 phase at 0.1 to 0.3 uM for 24 hrs by flow cytometric analysis; type: functional, cell-based; conditions: dose 0.1-0.3 µM
Outline: (§8)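 Seeded cells were cultured overnight, then treated with compound for 24 h. Fixed in 70 % ethanol, treated with 40 µg/ml RNase A and stained with 10 µg/ml propidium iodide. Analysed by flow cytometry for G1, S and G2/M fractions. Experimental triplicates, SD shown.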

HCC1937 [28] = assay: Induction of cell cycle arrest in human HCC1937 cells assessed as increase in accumulation of cells at G1 phase at 0.1 to 0.3 uM for 24 hrs by flow cytometric analysis; type: functional, cell-based; conditions: dose 0.1-0.3 µM; outline: as §8
HCC1806 [29] = assay: Induction of cell cycle arrest in human HCC1806 cells assessed as increase in accumulation of cells at G1 phase at 0.3 uM for 24 hrs by flow cytometric analysis; type: functional, cell-based; outline: as §8
HCC1937 [30] = assay: Induction of cell cycle arrest in human HCC1937 cells assessed as increase in accumulation of cells at G1 phase at 0.3 uM for 24 hrs by flow cytometric analysis; type: functional, cell-based; outline: as §8
HCC1806 [31] = assay: Inhibition of DNA synthesis in human HCC1806 cell at 0.1 to 0.3 uM measured for 24 hrs by Edu incorporation assay; type: functional, cell-based; conditions: dose 0.1-0.3 µM
Outline: (§9)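 After 24 h treatment at different concentrations, cells were EdU-labelled with the Click-iT imaging kit, fixed and DNA-stained. Fluorescence micrographs were taken and five random fields counted per sample. Result given as % EdU-positive (EdU-positive/total cells). Experimental triplicates, SD shown.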

HCC1937 [32] = assay: Inhibition of DNA synthesis in human HCC1937 cell at 0.1 to 0.3 uM measured for 24 hrs by Edu incorporation assay; type: functional, cell-based; conditions: dose 0.1-0.3 µM; outline: as §9
HCC1806 [33] = assay: Inhibition of cell growth in human HCC1806 cells infected with pCDH-3 Flag tagged KLF5 assessed as ectopic KLF5 expression at 0.01 to 10000 nM for 72 hrs by SRB assay; type: functional, cell-based; conditions: dose 0.01-10000 nM
Outline: (§10)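 Cells infected with pCDH-3×Flag-KLF5 lentivirus, or vector control lentivirus, were plated and treated for 72 h. Inhibition rate measured by SRB assay. Experimental triplicates, SD shown.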

HCC1937 [34] = assay: Inhibition of cell growth in human HCC1937 cells infected with pCDH-3 Flag tagged KLF5 assessed as ectopic KLF5 expression at 0.01 to 10000 nM for 72 hrs by SRB assay; type: functional, cell-based; conditions: dose 0.01-10000 nM; outline: as §10

## Cc1sc2c(c1C)C(c1ccc(Cl)cc1)=N[C@@H](CC(=O)OC(C)(C)C)c1nnc(C)n1-2
HCC1937 [1]
  Activity: Active
HCC1806 [2]
  Activity: Active
HCC1806 [3]
  Activity: Active
HCC1937 [4]
  Activity: Active
HCC1806 [5]
  Activity: Active
HCC1937 [6]
  Activity: Active
HCC1806 [7]
  Activity: Tde
HCC1937 [8]
  Activity: Tde
HCC1806 [9]
  Activity: Active
HCC1806 [10]
  Activity: Active
HCC1937 [11]
  Activity: Active
HCC1937 [12]
  Activity: Active
HCC1806 [13]
  inhibition: Active
HCC1937 [14]
  inhibition: Active

## CN(C)C/C=C/C(=O)Nc1ccc(C(=O)Nc2cccc(Nc3ncc(Cl)c(-c4c[nH]c5ccccc45)n3)c2)cc1
HCC1806 [15]
  Activity: Active
HCC1937 [16]
  Activity: Active
HCC1806 [17]
  Activity: Active
HCC1937 [18]
  Activity: Active
HCC1806 [19]
  Activity: Active
HCC1937 [20]
  Activity: Active
HCC1806 [21]
  Activity: Active
HCC1937 [22]
  Activity: Active

## Cc1nnn(C)c1-c1cnc2c3c4cnn(C)c4ccc3n([C@H](c3ccccc3)C3CCOCC3)c2c1
HCC1806 [15]
  Activity: Active
HCC1937 [16]
  Activity: Active
HCC1806 [23]
  Ratio: ~10
HCC1937 [24]
  Ratio: ~10
HCC1806 [25]
  Ratio: ~10
HCC1937 [26]
  Ratio: ~10
HCC1806 [27]
  Activity: Active
HCC1937 [28]
  Activity: Active
HCC1806 [29]
  Activity: Active
HCC1937 [30]
  Activity: Active
HCC1806 [31]
  inhibition: Active
HCC1937 [32]
  inhibition: Active
HCC1806 [33]
  inhibition: Active
HCC1937 [34]
  inhibition: Active
